# From ChEMBL document CHEMBL4732167, “Structure based design, synthesis, and biological evaluation of imidazole derivatives targeting dihydropteroate synthase enzyme” (Bioorg Med Chem Lett, 2021)
# What was measured:
# Escherichia coli = experiment: Antibacterial activity against Escherichia coli MTCC 443 assessed as bacterial growth inhibition; format: functional
# Pseudomonas aeruginosa = experiment: Antibacterial activity against Pseudomonas aeruginosa MTCC 1688 assessed as bacterial growth inhibition; format: functional
# Staphylococcus aureus [1] = experiment: Antibacterial activity against Staphylococcus aureus MTCC 96 assessed as bacterial growth inhibition; format: functional
# Streptococcus pyogenes = experiment: Antibacterial activity against Streptococcus pyogenes MTCC 442 assessed as bacterial growth inhibition; format: functional
# Staphylococcus aureus [2] = experiment: Antibacterial activity against methicillin-resistant Staphylococcus aureus assessed as inhibition of bacterial growth; format: functional
# How it was run: (§1)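 Growth inhibition of the drug-resistant strain was read out as the minimum inhibitory concentration (MIC), reported in µg/mL. The same protocol was also run on an ESBL strain.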
# Aspergillus niger = experiment: Antifungal activity against Aspergillus niger MTCC 282 assessed as fungal growth inhibition; format: functional
# [3] = system: Mycobacterium tuberculosis; experiment: Antibacterial activity against Mycobacterium tuberculosis H37Rv assessed as bacterial growth inhibition; format: functional
# [4] = Antioxidant activity assessed as nitric oxide radical scavenging activity at 100 ug/ml (reference value: 25.8 to 41.6 %); format: functional; conditions: dose 100.0 µg/ml
# How it was run: (§2)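 Nitric oxide radical scavenging was tested at 0, 25, 50, 75 and 100 µg/ml of compound.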
# [5] = Antioxidant activity assessed as DPPH radical scavenging activity at 50 ug/ml (reference value: 22 to 40.2 %); format: functional; conditions: dose 50.0 µg/ml
# How it was run: (§3)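 DPPH radical scavenging was measured at 0, 25, 50, 75 and 100 µg/ml of each compound. Ascorbic acid was the reference.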
# Bacteria = experiment: Antibacterial activity against ESBL-producing bacteria assessed as bacterial growth inhibition; format: functional
# How it was run: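 Values are minimum inhibitory concentrations (MIC) in µg/mL, determined at an outside microbiology laboratory.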
# [6] = Antioxidant activity assessed as nitric oxide radical scavenging activity at 25 ug/ml (reference value: 25.8 to 41.6 %); format: functional; conditions: dose 25.0 µg/ml; how it was run: as §2
# Candida albicans = experiment: Antifungal activity against Candida albicans MTCC 227 assessed as fungal growth inhibition; format: functional
# Aspergillus clavatus = experiment: Antifungal activity against Aspergillus clavatus MTCC 1323 assessed as fungal growth inhibition; format: functional
# [7] = Antioxidant activity assessed as DPPH radical scavenging activity at 100 ug/ml (reference value: 22 to 40.2 %); format: functional; conditions: dose 100.0 µg/ml; how it was run: as §3
# [8] = Antioxidant activity assessed as DPPH radical scavenging activity at 25 ug/ml (reference value: 22 to 40.2 %); format: functional; conditions: dose 25.0 µg/ml; how it was run: as §3
# Enterococcus = experiment: Antibacterial activity against vancomycin-resistant Enterococcus assessed as inhibition of bacterial growth; format: functional; how it was run: as §1
# [9] = Antioxidant activity assessed as nitric oxide radical scavenging activity at 50 ug/ml (reference value: 25.8 to 41.6 %); format: functional; conditions: dose 50.0 µg/ml; how it was run: as §2
# [10] = Antioxidant activity assessed as DPPH radical scavenging activity at 75 ug/ml (reference value: 22 to 40.2 %); format: functional; conditions: dose 75.0 µg/ml; how it was run: as §3
# [11] = Antioxidant activity assessed as nitric oxide radical scavenging activity at 75 ug/ml (reference value: 25.8 to 41.6 %); format: functional; conditions: dose 75.0 µg/ml; how it was run: as §2
# [12] = Antioxidant activity assessed as hydrogen peroxide radical scavenging activity at 100 ug/ml (reference value: 23.6 to 43.1 %); format: functional; conditions: dose 100.0 µg/ml
# How it was run: (§4)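 Hydrogen peroxide scavenging was measured across a compound series of 0, 25, 50, 75 and 100 µg/ml.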
# [13] = Antioxidant activity assessed as hydrogen peroxide radical scavenging activity at 25 ug/ml (reference value: 23.6 to 43.1 %); format: functional; conditions: dose 25.0 µg/ml; how it was run: as §4
# [14] = Antioxidant activity assessed as hydrogen peroxide radical scavenging activity at 75 ug/ml (reference value: 23.6 to 43.1 %); format: functional; conditions: dose 75.0 µg/ml; how it was run: as §4
# [15] = Antioxidant activity assessed as hydrogen peroxide radical scavenging activity at 50 ug/ml (reference value: 23.6 to 43.1 %); format: functional; conditions: dose 50.0 µg/ml; how it was run: as §4
# Plasmodium falciparum = experiment: Antimalarial activity against Plasmodium falciparum assessed as parasite growth inhibition; format: functional, organism-based
Compound,MIC (Escherichia coli) [µg/mL],MIC (Pseudomonas aeruginosa) [µg/mL],MIC (Staphylococcus aureus [1]) [µg/mL],MIC (Streptococcus pyogenes) [µg/mL],MFC (Aspergillus niger) [µg/mL],MIC [3] [µg/mL],Activity [4] [%],Activity [5] [%],MIC (Bacteria) [µg/mL],Activity [6] [%],MFC (Candida albicans) [µg/mL],MFC (Aspergillus clavatus) [µg/mL],Activity [7] [%],Activity [8] [%],Activity [9] [%],Activity [10] [%],Activity [11] [%],Activity [12] [%],Activity [13] [%],Activity [14] [%],also measured
CCn1cc(C(=O)O)c(=O)c2cc(F)c(N3CCNCC3)cc21 [NORFLOXACIN],10,10,10,10,,,,,,,,,,,,,,,,,
COc1ccc(-n2c(SCC(=O)Nc3ccc(OC(=O)c4ccco4)cc3)nc(C)c2C(C)=O)cc1,125,100,250,125,> 1000,62.5,84.5,47.1,500,37.7,250,> 1000,85.2,32.5,59.3,66.2,78.9,90,59.3,81,MIC (Staphylococcus aureus [2]): 500 µg/mL; MIC (Enterococcus): 250 µg/mL; Activity [15]: 69.9%; IC50 (Plasmodium falciparum): 0.78 µg/mL
CC(=O)c1c(C)nc(SCC(=O)Nc2ccc(OC(=O)c3ccc(Cl)cc3)cc2)n1-c1ccc(Cl)cc1,250,100,125,100,> 1000,,89.4,49.3,1000,41.8,> 1000,> 1000,84.5,36.9,58.3,64.9,81.9,93.6,50.8,80,Activity [15]: 66.6%; IC50 (Plasmodium falciparum): 0.46 µg/mL
CC(=O)c1c(C)nc(SCC(=O)Nc2ccc(OCc3ccccc3)cc2)n1-c1ccccc1,125,50,25,125,1000,500,87.4,48.6,250,48.3,500,1000,84.3,36.4,64.2,60,80.3,81.9,43.8,69.4,MIC (Staphylococcus aureus [2]): 100 µg/mL; MIC (Enterococcus): 500 µg/mL; Activity [15]: 58%; IC50 (Plasmodium falciparum): 0.93 µg/mL
O=C(N[C@H](CO)[C@H](O)c1ccc([N+](=O)[O-])cc1)C(Cl)Cl [CHLORAMPHENICOL],50,50,50,50,,,,,,,,,,,,,,,,,
COc1ccc(-n2c(SCC(=O)Nc3ccc(OCc4ccc(F)cc4)cc3)nc(C)c2C(C)=O)cc1,12.5,25,100,100,500,50,90.5,54.2,25,45.8,500,500,84.3,31.6,63.4,67.2,81.4,84.3,54,79.8,MIC (Staphylococcus aureus [2]): 125 µg/mL; MIC (Enterococcus): 100 µg/mL; Activity [15]: 68.1%; IC50 (Plasmodium falciparum): 1.4 µg/mL
CC(=O)c1c(C)nc(SCC(=O)Nc2ccc(OCc3ccc(Cl)cc3)cc2)n1-c1ccccc1,100,25,250,62.5,500,12.5,88.4,68.2,125,49.5,> 1000,500,84.7,52.1,61.4,76,76.9,79.6,42.6,67.3,MIC (Staphylococcus aureus [2]): 100 µg/mL; MIC (Enterococcus): 100 µg/mL; Activity [15]: 59.4%; IC50 (Plasmodium falciparum): 1.45 µg/mL
NNC(=O)c1ccncc1 [ISONIAZID],,,,,,0.2,,,,,,,,,,,,,,,
CC1(C)S[C@@H]2[C@H](NC(=O)[C@H](N)c3ccccc3)C(=O)N2[C@H]1C(=O)O [AMPICILLIN],100,100,250,100,,,,,,,,,,,,,,,,,
